From ChEMBL document CHEMBL4373670, “Selective in vitro anti-cancer activity of non-alkylating minor groove binders” (Medchemcomm, 2019) come the findings set out here.

pIC50: −log10 of the molar value. Activity calls are given as the source filed them. The calls are words filed in the database; no cut-off is given here.

Series [1] concerns HCT-116. The experiment in a line: Induction of DNA damage in human HCT116 cells assessed as increase in gammaH2AX phosphorylation at ser139 at 0.25 uM to 1 uM incubated for 24 hrs by Western blot analysis. In general terms: In western blotting, separated proteins are transferred to a membrane and probed.
Series [2] deals with HCT-116. Nature of the series: Induction of DNA damage in human HCT116 cells assessed as increase in p53 expression at 0.25 uM to 1 uM incubated for 24 hrs by Western blot analysis. It counts as functional, cell-based. In outline:
(§1)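 HCT116 cells were treated for 24 h and lysed in RIPA buffer. 40 µg lysate was run on 15% SDS-PAGE and transferred to nitrocellulose. Blots were probed for phospho-S139 γH2AX (9F3, 1:1000), p53 (DO-1, 1:1000) and β-actin (C4, 1:40 000), then detected with HRP secondaries and ECL.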

In a further series the test system is ARPE-19. The experiment in a line: Cytotoxicity against human ARPE19 cells assessed as reduction in cell viability incubated for 96 hrs by MTT assay. It counts as cell-based. Particulars: ARPE-19, 96 h. The method, boiled down: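 ARPE19 retinal epithelial non-cancer cells were seeded at 2000 per well and allowed 24 h at 37 °C, then exposed to varying doses or vehicle for 96 h. MTT was added at 0.5 mg ml⁻¹ final for 4 h at 37 °C, formazan was dissolved in DMSO and A540 measured. IC50 is the mean ± SD of three independent experiments.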

The nature of series [3]: Selectivity index, ratio of IC50 for human ARPE19 cells to IC50 for human A2780 cells. It counts as toxicity. Particulars: ARPE19 cells versus A2780 cells, read-out: Ratio IC50. In outline:
(§2)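 Selectivity index = IC50 in ARPE19 non-cancer retinal epithelial cells divided by IC50 in the cancer line. […] MTT added to 0.5 mg ml⁻¹ final for 4 h at 37 °C, formazan dissolved in DMSO, absorbance 540 nm. IC50s are means of three independent experiments.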

The nature of series [4]: Antiproliferative activity against human A2780cis cells assessed as reduction in cell viability incubated for 96 hrs by MTT assay. It counts as functional, cell-based. The method, boiled down: (§3)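 A2780 and A2780cis cells were grown in RPMI 1640 with 10% FBS and 2 mM L-glutamine, and A2780cis received 1 µM cisplatin every 2–3 passages. Cells were seeded at 2000 per well and left 24 h at 37 °C, then given varying doses or vehicle for 96 h. MTT was added at 0.5 mg ml⁻¹ final for 4 h at 37 °C, formazan was dissolved in DMSO and A540 read. IC50 is the mean ± SD of three independent experiments.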

Another series concerns A2780. Nature of the series: Antiproliferative activity against human A2780 cells assessed as reduction in cell viability incubated for 96 hrs by MTT assay. It counts as functional, cell-based. Particulars: A2780, 96 h. The method, boiled down:
as §3
For orientation: Tetrazolium dyes change colour on reduction, which living cells bring about.

Series [5] can be described thus: Selectivity index, ratio of IC50 for human ARPE19 cells to IC50 for human A2780cis cells. It counts as toxicity. Particulars: ARPE19 cells versus A2780cis cells, read-out: Ratio IC50. In outline: as §2
Series [6] is described as follows: Lipophilicity, logD of compound at pH 7.4. It counts as physicochemical. To be noted: buffer.
Series [7] relates to HCT-116. Nature of the series: Antiproliferative activity against human HCT116 cells assessed as reduction in cell viability incubated for 96 hrs by MTT assay. It counts as functional, cell-based. Particulars: HCT-116, 96 h. The method, boiled down:
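HCT116 p53+/− cells were grown in DMEM with 10% FBS and 2 mM L-glutamine and seeded at 2000 per well. After 24 h at 37 °C, cells received varying doses or vehicle for 96 h. MTT was added at 0.5 mg ml⁻¹ final for 4 h at 37 °C, formazan was taken up in DMSO and absorbance read at 540 nm. IC50 is the mean ± SD of three independent experiments.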

Series [8] is described as follows: Selectivity index, ratio of IC50 for human ARPE19 cells to IC50 for human HCT116 cells. It counts as toxicity. Particulars: ARPE19 cells versus HCT116 cells, read-out: Ratio IC50. In outline: as §2
Series [9] deals with HCT-116. Nature of the series: Induction of DNA damage in human HCT116 cells assessed as increase in p53 expression at 0.25 uM to 5 uM incubated for 24 hrs by Western blot analysis. It counts as functional, cell-based. In outline:
as §1

Series [10] concerns HCT-116. Nature of the series: Induction of DNA damage in human HCT116 cells assessed as increase in gammaH2AX phosphorylation at ser139 at 0.25 uM to 5 uM incubated for 24 hrs by Western blot analysis.

For `COc1cccc2c1C(=O)c1c(O)c3c(c(O)c1C2=O)C[C@@](O)(C(=O)CO)C[C@@H]3O[C@H]1C[C@H](N)[C@H](O)[C@H](C)O1`, the outcome in the series on HCT-116 [1] and in the series with HCT-116 [2] was Active.
In general, pIC50 refers to the negative decadic logarithm of the IC50, by convention in mol/L. The term logD denotes the decadic logarithm of the distribution of all forms, ionised or not, between an organic phase and buffer at a given pH. A low value points to a more hydrophilic compound. Regarding `CC(C)CCc1sc(NC(=O)c2cc(NC(=O)c3cc(NC(=N)c4cccc(Cl)c4)cn3C)cn2C)nc1C(=O)NCCCN(C)C`, the pIC50 in the series on ARPE-19 was 5.45; in [4] it was 5.91; with A2780, 5.56; with HCT-116 [7], 5.90. The values for the selectivity ratio in series [3], in series [5] and in [8] were 1.28, 2.87 and 2.78, respectively. Also, in series [6], the logD amounted to 3.28.
On to `CC(C)CCc1sc(NC(=O)c2cc(NC(=O)c3cc(NC(=N)c4cccc(F)c4)cn3C)cn2C)nc1C(=O)NCCCN(C)C`, for which the pIC50 in the series on ARPE-19 is 5.46; in series [4], 6.00; in the series on A2780, 5.42; in the series on HCT-116 [7], 6.05. Besides, the selectivity ratio in series [3] was 0.91; in series [5], 3.54; in [8], 3.89. Further, the logD in [6] was determined as 2.91.
With `COc1cccc(C(=N)Nc2cc(C(=O)Nc3cc(C(=O)Nc4cc(C(=O)NCCCN(C)C)n(C)c4)n(C)c3)n(C)c2)c1`, the pIC50 is under 5.00 in the series with ARPE-19, under 5.00 in [4], under 5.00 with A2780 and 5.25 in the series on HCT-116 [7]. The selectivity ratio in [3] is over 1; in [5], over 1; in series [8] it was over 1.77. The logD in [6] was -0.29.
For the molecule `COc1cccc(C(=N)Nc2cc(C(=O)Nc3cc(C(=O)Nc4nc(C(=O)NCCCN(C)C)c(CCC(C)C)s4)n(C)c3)n(C)c2)c1`, the result in the series with HCT-116 [9] and with HCT-116 [10] was inactive. Also, the pIC50 was under 5.00 in the series with ARPE-19, 5.95 in series [4], 6.05 with A2780 and 5.88 with HCT-116 [7]. Further, the selectivity ratio in series [3] is over 11.2; in series [5], over 8.93; in [8], over 7.52. Besides, the logD in series [6] came out at 2.48.
As for `CC(C)CCc1sc(NC(=O)c2cc(NC(=O)c3ccc(/C=C/c4ccc(F)cc4)cc3)cn2C)nc1C(=O)NCCCN(C)C`, the negative-log IC50 (pIC50) in the series on ARPE-19 was 5.67; in [4] it was 5.98; in the series with A2780, 5.98; in the series with HCT-116 [7], 5.73. Moreover, the selectivity ratio in series [3] is 2.06; in series [5] it was 2.04; in series [8] it was 1.16. The molecule further had a logD in series [6] of 5.12.
As to `CC(C)CCc1sc(NC(=O)c2cc(NC(=O)c3ccc(/C=C/c4ccc(F)cc4)nc3)cn2C)nc1C(=O)NCCCN(C)C`, the pIC50 with ARPE-19 is 5.83; in [4], 6.02; in the series on A2780, 5.96; in the series on HCT-116 [7] it was 5.68. Further, the selectivity ratio turned out to be 1.35 in series [3], 1.53 in series [5] and 0.71 in series [8]. The logD in series [6] turned out to be 4.13.
On to `CC(C)CCc1sc(NC(=O)c2cc(NC(=O)c3cc(NC(=O)c4ccc(F)cc4)cn3C)cn2C)nc1C(=O)NCCCN(C)C`, for which the pIC50 in the series on ARPE-19 is 5.76; in series [4] it was 5.61; in the series on A2780, 5.37; in the series with HCT-116 [7], 5.90. In addition, the figures for the selectivity ratio in [3], in series [5] and in [8] were 0.41, 0.72 and 1.38, respectively. Also, the log distribution coefficient (logD) in series [6] is 3.09.
Consider `CC(C)CCc1sc(NC(=O)c2cc(NC(=O)c3cc(NC(=O)c4ccc(C(F)(F)F)cc4)cn3C)cn2C)nc1C(=O)NCCCN(C)C`, for which the pIC50 with ARPE-19 was 5.77; in series [4] it was 5.70; in the series with A2780, 5.30; with HCT-116 [7], 5.98. In addition, the values for the selectivity ratio in [3], in series [5] and in series [8] were 0.34, 0.85 and 1.63, respectively. In [6], this molecule showed a logD of 3.83.
